What was measured:
Mus musculus = assay: Antidepressant activity in ip dosed mouse assessed as prevention of reserpine-induced ptosis; format: functional
How it was run: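 Mice dosed ip with test compound; reserpine given to induce ptosis (adapted Petersen et al. method). The percentage of mice with ptosis prevented was recorded. ED50 (mg/kg) derived by the Finney method.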

[1] = Acute toxicity in ip dosed albino mouse assessed as mortality measured for 5 days; format: organism-based; settings: in vivo
How it was run: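 Graded intraperitoneal doses, five animals per group; approximate LD50 estimated from mortality recorded over the 5 days after dosing.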

Rattus norvegicus = assay: Antidepressant activity in ip dosed rat assessed as prevention of tetrabenazine-induced ptosis; format: functional
How it was run: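 Rats dosed ip; tetrabenazine used to induce ptosis (modified Giurgea et al. method). ED50 (mg/kg) derived by the Finney method from prevention of ptosis.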

| Compound | ED50 (Mus musculus) | LD50 at 120 h [1] | ED50 (Rattus norvegicus) |
| --- | --- | --- | --- |
| CCCn1c2c(c3ccccc31)CCCC2(C)CCN(C)C.Cl (centres undefined) | 0.4 mg/kg | 125 mg/kg |  |
| Br.CCn1c2c(c3ccccc31)CCCC2(CC)CCN(C)C (centres undefined) | 0.7 mg/kg | 175 mg/kg |  |
| CCc1cccc2c3c(n(CC)c12)C(C)(CCN(C)C)CCC3.O=C(O)/C=C/C(=O)O (centres undefined) | 19 mg/kg |  |  |
| CCn1c2c(c3cc(Cl)ccc31)CCCC2(C)CCN(C)C.Cl (centres undefined) | 0.19 mg/kg |  |  |
| CCn1c2c(c3ccccc31)CCCCC2(C)CCN(C)C.Cl (centres undefined) | 0.27 mg/kg | 85 mg/kg |  |
| Br.CCn1c2c(c3ccccc31)CCC2(C)CCN(C)C (centres undefined) | 0.75 mg/kg |  |  |
| CCn1c2c(c3ccccc31)CCCC2(C)CCNC.Cl (centres undefined) | 1.6 mg/kg | 125 mg/kg |  |
| CN(C)CCC1(C)CCCc2c1n(C)c1ccccc21.Cl (centres undefined) | 0.8 mg/kg | 125 mg/kg |  |
| CCn1c2c(c3ccccc31)CCCC2(C)CCN(C)C.Cl (centres undefined) | 0.12 mg/kg | 125 mg/kg | 3.3 mg/kg |
| CN(C)CCCN1c2ccccc2CCc2ccccc21 [IMIPRAMINE] | 6 mg/kg |  | 22.6 mg/kg |
| CN(C)CCC=C1c2ccccc2CCc2ccccc21 [AMITRIPTYLINE] | 4.7 mg/kg | 94 mg/kg | 37 mg/kg |
| CN(C)CC1CCCc2c1[nH]c1ccc(Cl)cc21 (centres undefined) | > 30 mg/kg |  |  |
| CN(C)CCC1CCCc2c1n(C)c1ccccc21.Cl (centres undefined) | 5 mg/kg | 125 mg/kg |  |

From ChEMBL document CHEMBL3272165, “Cycloalkanoindoles. 2. 1-Alkyl-1,2,3,4-tetrahydrocarbazole-1-ethanamines and related compounds. Potential antidepressants” (J Med Chem, 1976)
